Measured values as given in ChEMBL document CHEMBL3286187, “Synthesis, antibacterial and antitubercular activities of benzimidazole bearing substituted 2-pyridone motifs” (Eur J Med Chem, 2014).
≈ marks a conversion by molar mass, not a printed value.

What was measured:
[1] = tested on: Escherichia coli; assay: Antimicrobial activity against Escherichia coli MTCC-443 after 24 hrs by broth dilution method; assay type: functional; conditions: MTCC-443, 24 h
Summary of the method: (§1)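 NCCLS broth dilution in Mueller Hinton broth with 2% DMSO as vehicle. Primary screen at 1000, 500 and 250 µg/mL; actives retested at 200 to 6.25 µg/mL. Inoculum 10⁶ CFU/mL, set by turbidity. Incubated 24 h at 37 °C; growth read visually and spectrophotometrically. MIC is the lowest concentration arresting growth. Chloramphenicol was the positive control; DMSO and water were negative controls.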

[2] = tested on: Pseudomonas aeruginosa; assay: Antimicrobial activity against Pseudomonas aeruginosa MTCC-1688 after 24 hrs by broth dilution method; assay type: functional; conditions: MTCC-1688, 24 h; summary of the method: as §1
[3] = tested on: Staphylococcus aureus; assay: Antimicrobial activity against Staphylococcus aureus MTCC-96 after 24 hrs by broth dilution method; assay type: functional; conditions: MTCC-96, 24 h; summary of the method: as §1
[4] = tested on: Streptococcus pyogenes; assay: Antimicrobial activity against Streptococcus pyogenes MTCC-442 after 24 hrs by broth dilution method; assay type: functional; conditions: MTCC-442, 24 h; summary of the method: as §1
[5] = tested on: Mycobacterium tuberculosis; assay: Antitubercular activity against Mycobacterium tuberculosis H37Rv ATCC 27294 after 5 to 8 days by BACTEC 12B method; assay type: functional
[6] = tested on: Vero; assay: Cytotoxicity against african green monkey Vero cells after 72 hrs by MTS-PMS method; assay type: cell-based; conditions: Chlorocebus sabaeus
Summary of the method: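 Vero cells in DMEM with 10% FBS at 37 °C, 5% CO2, diluted to 10^6 cells/mL. Threefold serial dilutions gave final […] to 0.12 µg/mL with 1% DMSO. Incubated 72 h, washed with HBSS, then MTS-PMS (100:20) added for 3 h; absorbance read at 490 nm. Triplicate wells, assay repeated three times. Controls set as 100% viability; IC50 taken as 50% growth inhibition.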

[7] = tested on: Staphylococcus aureus; assay: Antimicrobial activity against methicillin-resistant Staphylococcus aureus ATCC 43300 after 24 hrs by broth dilution method; assay type: functional; conditions: ATCC 43300, 24 h
Summary of the method: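 Broth dilution per NCCLS in Mueller Hinton broth; compounds in 2% DMSO, 1000 µg/mL stock; primary screen 1000, 500, 250 µg/mL, then secondary dilutions 200 to 6.25 µg/mL. Inoculum 10⁶ CFU/mL by turbidity; 24 h at 37 °C, growth read visually and spectrophotometrically. MIC = lowest concentration arresting growth. DMSO/water negative control; chloramphenicol positive control.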

[8] = tested on: Staphylococcus aureus; assay: Ratio of ciprofloxacin MIC to compound MIC for methicillin-resistant Staphylococcus aureus ATCC 43300 after 24 hrs by broth dilution method; assay type: functional
[9] = tested on: Staphylococcus aureus; assay: Ratio of chloramphenicol MIC to compound MIC for methicillin-resistant Staphylococcus aureus ATCC 43300 after 24 hrs by broth dilution method; assay type: functional

Row | SMILES | MIC [1] | MIC [2] | MIC [3] | MIC [4] | MIC [5] | IC50 [6] | MIC [7] | Ratio [8] | Ratio [9]
1 | C/C(=N\NC(=O)CC#N)c1nc2ccccc2[nH]1 | > 1000 µg/mL | > 1000 µg/mL | 1000 µg/mL (≈ 4150 µM) | 1000 µg/mL (≈ 4150 µM) | > 39.4 µg/mL | – | – | – | –
2 | C/C(=N\n1c(N)c(C#N)c(-c2ccc([N+](=O)[O-])cc2)c(C#N)c1=O)c1nc2ccccc2[nH]1 | 500 µg/mL (≈ 1140 µM) | 500 µg/mL (≈ 1140 µM) | 500 µg/mL (≈ 1140 µM) | 500 µg/mL (≈ 1140 µM) | > 39.4 µg/mL | – | – | – | –
3 | C/C(=N\n1c(/N=C/c2ccccc2)c(C#N)c(-c2ccc([N+](=O)[O-])cc2)c(C#N)c1=O)c1nc2ccccc2[nH]1 | 500 µg/mL (≈ 950 µM) | 500 µg/mL (≈ 950 µM) | 500 µg/mL (≈ 950 µM) | 500 µg/mL (≈ 950 µM) | 35.2 µg/mL (≈ 66.9 µM) | 17.6 µg/mL (≈ 33.4 µM) | – | – | –
4 | C/C(=N\n1c(/N=C/c2ccccc2O)c(C#N)c(-c2ccc([N+](=O)[O-])cc2)c(C#N)c1=O)c1nc2ccccc2[nH]1 | 500 µg/mL (≈ 922 µM) | 500 µg/mL (≈ 922 µM) | 500 µg/mL (≈ 922 µM) | 250 µg/mL (≈ 461 µM) | 31.6 µg/mL (≈ 58.3 µM) | 19.8 µg/mL (≈ 36.6 µM) | – | – | –
5 | C/C(=N\n1c(/N=C/c2cccc(O)c2)c(C#N)c(-c2ccc([N+](=O)[O-])cc2)c(C#N)c1=O)c1nc2ccccc2[nH]1 | 500 µg/mL (≈ 922 µM) | 250 µg/mL (≈ 461 µM) | 100 µg/mL (≈ 184 µM) | 500 µg/mL (≈ 922 µM) | 30.2 µg/mL (≈ 55.6 µM) | 17 µg/mL (≈ 31.3 µM) | – | – | –
6 | C/C(=N\n1c(/N=C/c2ccc(O)cc2)c(C#N)c(-c2ccc([N+](=O)[O-])cc2)c(C#N)c1=O)c1nc2ccccc2[nH]1 | 250 µg/mL (≈ 461 µM) | 500 µg/mL (≈ 922 µM) | 500 µg/mL (≈ 922 µM) | 250 µg/mL (≈ 461 µM) | 30.9 µg/mL (≈ 56.9 µM) | 13.7 µg/mL (≈ 25.3 µM) | – | – | –
7 | C/C(=N\n1c(/N=C/c2cccc(F)c2)c(C#N)c(-c2ccc([N+](=O)[O-])cc2)c(C#N)c1=O)c1nc2ccccc2[nH]1 | 100 µg/mL (≈ 184 µM) | 250 µg/mL (≈ 459 µM) | 100 µg/mL (≈ 184 µM) | 125 µg/mL (≈ 230 µM) | 25.4 µg/mL (≈ 46.6 µM) | 23.6 µg/mL (≈ 43.4 µM) | – | – | –
8 | C/C(=N\n1c(/N=C/c2ccc(F)cc2)c(C#N)c(-c2ccc([N+](=O)[O-])cc2)c(C#N)c1=O)c1nc2ccccc2[nH]1 | 250 µg/mL (≈ 459 µM) | 250 µg/mL (≈ 459 µM) | 250 µg/mL (≈ 459 µM) | 100 µg/mL (≈ 184 µM) | 27.1 µg/mL (≈ 49.8 µM) | 24.8 µg/mL (≈ 45.5 µM) | – | – | –
9 | C/C(=N\n1c(/N=C/c2ccccc2Cl)c(C#N)c(-c2ccc([N+](=O)[O-])cc2)c(C#N)c1=O)c1nc2ccccc2[nH]1 | 100 µg/mL (≈ 178 µM) | 125 µg/mL (≈ 223 µM) | 50 µg/mL (≈ 89.1 µM) | 62.5 µg/mL (≈ 111 µM) | 2.65 µg/mL (≈ 4.72 µM) | > 39.4 µg/mL | – | – | –
10 | C/C(=N\n1c(/N=C/c2cccc(Cl)c2)c(C#N)c(-c2ccc([N+](=O)[O-])cc2)c(C#N)c1=O)c1nc2ccccc2[nH]1 | 50 µg/mL (≈ 89.1 µM) | 62.5 µg/mL (≈ 111 µM) | 25 µg/mL (≈ 44.6 µM) | 50 µg/mL (≈ 89.1 µM) | 0.85 µg/mL (≈ 1.52 µM) | > 39.4 µg/mL | > 50 µg/mL | – | –
11 | C/C(=N\n1c(/N=C/c2ccc(Cl)cc2)c(C#N)c(-c2ccc([N+](=O)[O-])cc2)c(C#N)c1=O)c1nc2ccccc2[nH]1 | 100 µg/mL (≈ 178 µM) | 100 µg/mL (≈ 178 µM) | 62.5 µg/mL (≈ 111 µM) | 50 µg/mL (≈ 89.1 µM) | 1.79 µg/mL (≈ 3.19 µM) | > 39.4 µg/mL | – | – | –
12 | C/C(=N\n1c(/N=C/c2ccccc2C)c(C#N)c(-c2ccc([N+](=O)[O-])cc2)c(C#N)c1=O)c1nc2ccccc2[nH]1 | 250 µg/mL (≈ 462 µM) | 250 µg/mL (≈ 462 µM) | 125 µg/mL (≈ 231 µM) | 100 µg/mL (≈ 185 µM) | 9.17 µg/mL (≈ 17 µM) | 34.5 µg/mL (≈ 63.9 µM) | – | – | –
13 | C/C(=N\n1c(/N=C/c2cccc(C)c2)c(C#N)c(-c2ccc([N+](=O)[O-])cc2)c(C#N)c1=O)c1nc2ccccc2[nH]1 | 100 µg/mL (≈ 185 µM) | 100 µg/mL (≈ 185 µM) | 100 µg/mL (≈ 185 µM) | 100 µg/mL (≈ 185 µM) | 2.07 µg/mL (≈ 3.83 µM) | > 39.4 µg/mL | – | – | –
14 | C/C(=N\n1c(/N=C/c2ccc(C)cc2)c(C#N)c(-c2ccc([N+](=O)[O-])cc2)c(C#N)c1=O)c1nc2ccccc2[nH]1 | 250 µg/mL (≈ 462 µM) | 250 µg/mL (≈ 462 µM) | 250 µg/mL (≈ 462 µM) | 125 µg/mL (≈ 231 µM) | 6.28 µg/mL (≈ 11.6 µM) | > 39.4 µg/mL | – | – | –
15 | COc1cccc(/C=N/c2c(C#N)c(-c3ccc([N+](=O)[O-])cc3)c(C#N)c(=O)n2/N=C(\C)c2nc3ccccc3[nH]2)c1 | 250 µg/mL (≈ 449 µM) | 500 µg/mL (≈ 898 µM) | 100 µg/mL (≈ 180 µM) | 250 µg/mL (≈ 449 µM) | 18 µg/mL (≈ 32.3 µM) | 24.2 µg/mL (≈ 43.5 µM) | – | – | –
16 | COc1ccc(/C=N/c2c(C#N)c(-c3ccc([N+](=O)[O-])cc3)c(C#N)c(=O)n2/N=C(\C)c2nc3ccccc3[nH]2)cc1 | 500 µg/mL (≈ 898 µM) | 500 µg/mL (≈ 898 µM) | 250 µg/mL (≈ 449 µM) | 250 µg/mL (≈ 449 µM) | 23.5 µg/mL (≈ 42.2 µM) | 25.4 µg/mL (≈ 45.6 µM) | – | – | –
17 | C/C(=N\n1c(/N=C/c2cccc([N+](=O)[O-])c2)c(C#N)c(-c2ccc([N+](=O)[O-])cc2)c(C#N)c1=O)c1nc2ccccc2[nH]1 | 250 µg/mL (≈ 437 µM) | 500 µg/mL (≈ 875 µM) | 250 µg/mL (≈ 437 µM) | 500 µg/mL (≈ 875 µM) | 28.3 µg/mL (≈ 49.6 µM) | 27.6 µg/mL (≈ 48.3 µM) | – | – | –
18 | C/C(=N\n1c(/N=C/c2ccc([N+](=O)[O-])cc2)c(C#N)c(-c2ccc([N+](=O)[O-])cc2)c(C#N)c1=O)c1nc2ccccc2[nH]1 | 1000 µg/mL (≈ 1750 µM) | 1000 µg/mL (≈ 1750 µM) | 500 µg/mL (≈ 875 µM) | 500 µg/mL (≈ 875 µM) | 32.2 µg/mL (≈ 56.4 µM) | 16.1 µg/mL (≈ 28.1 µM) | – | – | –
19 | C/C(=N\n1c(/N=C/c2cccc(Br)c2)c(C#N)c(-c2ccc([N+](=O)[O-])cc2)c(C#N)c1=O)c1nc2ccccc2[nH]1 | 25 µg/mL (≈ 41.3 µM) | 25 µg/mL (≈ 41.3 µM) | 12.5 µg/mL (≈ 20.6 µM) | 25 µg/mL (≈ 41.3 µM) | 10.3 µg/mL (≈ 17 µM) | > 39.4 µg/mL | 12.5 µg/mL (≈ 20.6 µM) | 2 | 4
20 | C/C(=N\n1c(/N=C/c2ccc(Br)cc2)c(C#N)c(-c2ccc([N+](=O)[O-])cc2)c(C#N)c1=O)c1nc2ccccc2[nH]1 | 50 µg/mL (≈ 82.6 µM) | 50 µg/mL (≈ 82.6 µM) | 25 µg/mL (≈ 41.3 µM) | 50 µg/mL (≈ 82.6 µM) | 13.8 µg/mL (≈ 22.8 µM) | > 39.4 µg/mL | 6.25 µg/mL (≈ 10.3 µM) | 4 | 8
21 | O=C(N[C@H](CO)[C@H](O)c1ccc([N+](=O)[O-])cc1)C(Cl)Cl [CHLORAMPHENICOL] | 50 µg/mL (≈ 155 µM) | 50 µg/mL (≈ 155 µM) | 50 µg/mL (≈ 155 µM) | 50 µg/mL (≈ 155 µM) | – | – | 50 µg/mL (≈ 155 µM) | – | –
22 | O=C(O)c1cn(C2CC2)c2cc(N3CCNCC3)c(F)cc2c1=O [CIPROFLOXACIN] | 25 µg/mL (≈ 75.4 µM) | – | 50 µg/mL (≈ 151 µM) | 50 µg/mL (≈ 151 µM) | – | – | – | – | –
23 | NNC(=O)c1ccncc1 [ISONIAZID] | – | – | – | – | 0.24 µg/mL (≈ 1.75 µM) | – | – | – | –
